Series [1] in a line: Drug metabolism in mouse liver microsomes assessed as CYP450 mediated compound […] by measuring parent compound remaining at 5 uM after 15 mins in presence of NADPH by UPLC/MS/ESI analysis. Format: ADME. Particulars: read-out: Stability.
The nature of series [2]: Drug metabolism in human plasma assessed as parent compound remaining after 15 mins by UPLC/MS/ESI analysis. Format: ADME, cell-free. The settings on record: read-out: Stability.
Series [3] is described as follows: Drug uptake in Swiss mouse blood at 50 mg/kg, po administered as single dose after 2 hrs by UPLC/MS/ESI analysis. Particulars: whole blood, read-out: Drug uptake. Format: ADME, organism-based. The procedure, abridged: (§1)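 Mice were given the compound orally as a single dose of either 25 or 50 mg/kg, one group per dose. Plasma concentrations were followed over time up to 24 h, and the pharmacokinetic parameters were derived from the concentration-time profile.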

Series [4] is described as follows: Drug metabolism in human plasma assessed as parent compound remaining after 30 mins by UPLC/MS/ESI analysis. Format: ADME, cell-free. The settings on record: read-out: Stability.
The test system of the next series is Peritoneal macrophage. The series can be described thus: Cytotoxicity against mouse primary peritoneal macrophages after 72 hrs by resazurin dye-based fluorimetric analysis. Format: cell-based.
Series [5] is described as follows: Drug metabolism in mouse liver microsomes assessed as CYP450 mediated compound […] by measuring parent compound remaining at 5 uM after 30 mins in presence of NADPH by UPLC/MS/ESI analysis. Format: ADME. Particulars: read-out: Stability.
Series [6] can be described thus: Tmax in Swiss mouse infected with Trypanosoma brucei brucei Squib 427 at 25 mg/kg, po administered as single dose after 24 hrs by UPLC/MS/ESI analysis. Format: ADME, organism-based. The settings on record: in vivo.
The subject of another series is Mus musculus. The series can be described thus: Apparent volume of distribution in Swiss mouse infected with Trypanosoma brucei brucei Squib 427 at 25 mg/kg, po administered as single dose after 24 hrs by UPLC/MS/ESI analysis. The format is ADME, organism-based. Particulars: in vivo.
Series [7] in a line: Drug level in Swiss mouse blood infected with Trypanosoma brucei brucei Squib 427 at 25 mg/kg, po bid for 5 days measured after 4 hrs after last dose by UPLC/MS/ESI analysis. Format: ADME, organism-based. Particulars: whole blood, read-out: Drug uptake.
A short description of series [8]: Drug metabolism in mouse liver microsomes assessed as UGT mediated compound […] by measuring parent compound remaining at 5 uM after 60 mins in presence of UDPGA by UPLC/MS/ESI analysis. The settings on record: 1 h. Format: ADME. The procedure, abridged: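 Metabolic stability was run with mouse liver microsomal fraction (S9) and read as percent parent compound remaining over incubation time. Diclofenac served as the reference compound.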

Series [9] in a line: Half life in Swiss mouse at 25 mg/kg, po administered as single dose after 24 hrs by UPLC/MS/ESI analysis. Format: ADME, organism-based. Particulars: in vivo. The procedure, abridged:
as §1

Series [10] in a line: Drug level in Swiss mouse blood infected with Trypanosoma brucei brucei Squib 427 at 50 mg/kg, po bid for 5 days measured after 2 hrs after last dose by UPLC/MS/ESI analysis. The settings on record: whole blood, read-out: Drug uptake. The format is ADME, organism-based.
Series [11] has as its system Trypanosoma brucei brucei. As to the kind of experiment: Antitrypanosomal activity against Trypanosoma brucei brucei Squib 427 infected in Swiss mouse assessed as mean survival days at 50 mg/kg, po administered as single dose for 5 days. The format is functional. The procedure, abridged:
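Acute mouse infection model with T. b. brucei. Dosing ran for 5 days after infection, orally or intraperitoneally, once or twice daily. Groups were 3 mice each, with vehicle-treated infected controls. The read-out was mean survival time in days, plus the number of survivors on day 14 post-infection.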

The nature of series [12]: Tmax in Swiss mouse infected with Trypanosoma brucei brucei Squib 427 at 50 mg/kg, po bid for 5 days after 24 hrs by UPLC/MS/ESI analysis. The format is ADME, organism-based. The settings on record: in vivo.

Results on one compound are retold here after ChEMBL document CHEMBL4229376, “Optimization of the pharmacokinetic properties of potent anti-trypanosomal triazine derivatives” (Eur J Med Chem, 2018).

`Nc1nc(Nc2ccc(F)cc2)nc(Oc2ccc(F)cc2)n1`: in [1], the remaining at 0.25 h, 5 µM worked out at 76%. Also, in series [2], the remaining at 0.25 h turned out to be 80%. Besides, the concentration at 2 h in series [3] was 1.63 µg/mL; in [10], 2.84 µg/mL. In addition, the remaining at 0.5 h in series [4] is 91%. Also, the IC50 in the series with Peritoneal macrophage was more than 64 µM. Moreover, in series [5], the remaining at 0.5 h, 5 µM turned out to be 80%. In addition, the Tmax in [6] stood at 0.8 h; in [12], 1.3 h. The Vz in the series on Mus musculus amounted to 13 L. Also, in series [7], the concentration at 4 h turned out to be 0.204 µg/mL. Besides, in [8], the Stability is reported as 101%. In addition, in series [9], the half-life was 4.14 h. Also, the MST in [11] was 7 days.
